According to ChEMBL document CHEMBL1126697, “Bis(heteroaryl)piperazine (BHAP) reverse transcriptase inhibitors: structure-activity relationships of novel substituted indole analogues and the identification of 1-[(5-methanesulfonamido-1H-indol-2-yl)-carbonyl]-4-[3- [(1-methylethyl)amino]-pyridinyl]piperazine monomethanesulfonate (U-90152S), a …” (J Med Chem, 1993):
Where a name gives a salt, the structure may show the parent alone.

Tests used:
[1] = tested on: Human immunodeficiency virus 1; assay: Inhibition of HIV-1 D34 replication in human peripheral blood mononuclear cells.; assay type: functional; details: read-out: ED50 (the source's name)
Outline: (§1)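 PBMC (1×10^6 cells) infected with inoculum containing 1 ng p24 of HIV-1 D34 isolate. Supernatant p24 measured 4 days after infection. Four drug concentrations, 10-fold dilution series. ED50 given as a range when it fell between dilutions. Viability by mitogen-stimulated cell proliferation. Mesylate salts used in this assay.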

[2] = Cytotoxic concentration against PBMC cells; assay type: functional; details: Homo sapiens; outline: as §1
[3] = tested on: MT2; assay: Cytotoxic concentration against MT-2 cells; assay type: functional; details: Homo sapiens
Outline: (§2)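 HIV-1 IIIb infected MT-2 cells at multiplicity of infection 0.001. Syncytium formation scored 4 days post-infection, at peak viral cytopathic effect. Three drug concentrations, 10-fold dilution series. ED50 given as a range when it fell between dilutions. Viability by trypan blue exclusion.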

[4] = target: Human immunodeficiency virus type 1 reverse transcriptase (Human immunodeficiency virus 1, UniProt Q72547); assay: In vitro inhibition of HIV-1 reverse transcriptase
[5] = target: Human immunodeficiency virus type 1 reverse transcriptase (Human immunodeficiency virus 1) (UniProt Q72547); assay: In vitro inhibition of HIV-1 reverse transcriptase at 100 uM
[6] = tested on: Human immunodeficiency virus 1; assay: Inhibition of HIV-1 IIIB replication in MT2 (human lymphocyte) cells.; assay type: functional; details: Human immunodeficiency virus 1, MT2; read-out: ED50 (the source's name); outline: as §2
[7] = tested on: Human immunodeficiency virus 1; assay: Inhibition of HIV-1 replication in human lymphocytes [peripheral blood mononuclear cells (PBMC)/D34 was determined as effective dose; assay type: functional; details: read-out: ED50 (the source's name); outline: as §1

Compound | EC50 [1] [nM] | CC50 [2] [nM] | CC50 [3] [nM] | IC50 [4] [nM] | inhibition [5] [%] | EC50 [6] [nM] | EC50 [7] [nM]
CC(C)Nc1cccnc1N1CCN(C(=O)c2cc3ccc(CO)cc3[nH]2)CC1 | 1 | > 10000 | > 10000 | 760 | 98 | < 250 | –
CCc1cc(NCc2nc3c(Cl)ccc(Cl)c3o2)c(O)nc1C [L-697661] | < 0.1 | > 10000 | > 10000 | 2700 | 98 | < 300 | –
CC(C)Nc1cccnc1N1CCN(C(=O)c2cc3cc(OCc4ccccc4)ccc3[nH]2)CC1 | 10 | > 10000 | > 10000 | 4300 | 74 | < 210 | –
COC(=O)Nc1ccc2[nH]c(C(=O)N3CCN(c4ncccc4NC(C)C)CC3)cc2c1 | 0.1 | > 10000 | > 10000 | 2500 | 96 | – | –
CCNc1cccnc1N1CCN(C(=O)c2cc3cc(O)ccc3[nH]2)CC1 | – | > 10000 | > 10000 | 2000 | 89 | 270 | 10
CC(C)Nc1cccnc1N1CCN(C(=O)c2cc3cc(OS(C)(=O)=O)ccc3[nH]2)CC1 | – | > 10000 | > 10000 | 5500 | 97 | – | –
CC(C)Nc1cccnc1N1CCN(C(=O)c2cc3ccc(OS(C)(=O)=O)cc3[nH]2)CC1 | – | > 10000 | > 10000 | 2200 | 97 | – | –
CC(C)Nc1cccnc1N1CCN(C(=O)c2cc3cc(N)ccc3[nH]2)CC1 | 10 | > 10000 | > 10000 | 1000 | 94 | – | –
CC(C)Nc1cccnc1N1CCN(C(=O)c2cc3cc(NS(C)(=O)=O)ccc3[nH]2)CC1 [DELAVIRDINE] | 0.1 | > 10000 | > 30000 | – | – | 10 | –
CC(C)Nc1cccnc1N1CCN(C(=O)c2cc3ccc(O)cc3[nH]2)CC1 | – | > 10000 | > 10000 | 1200 | 97 | – | –
CC(C)Nc1cccnc1N1CCN(C(=O)c2cc3cc(N(C)S(C)(=O)=O)ccc3[nH]2)CC1 | 1 | > 10000 | > 10000 | 5600 | 95 | – | –
CC(C)Nc1cccnc1N1CCN(C(=O)c2cc3ccc(NS(C)(=O)=O)cc3[nH]2)CC1 | 0.1 | > 10000 | > 10000 | 500 | 98 | < 20 | –
CC(C)Nc1cccnc1N1CCN(C(=O)c2cc3ccc(OCc4ccccc4)cc3[nH]2)CC1 | 100 | > 10000 | > 10000 | 37000 | 65 | – | –
CCNc1cccnc1N1CCN(C(=O)c2cc3ccccc3[nH]2)CC1 | 10 | > 10000 | > 10000 | 4000 | 96 | 300 | –
Cc1cn([C@H]2C[C@H](N=[N+]=[N-])[C@@H](CO)O2)c(=O)[nH]c1=O [ZIDOVUDINE] | 1 | > 10000 | > 10000 | – | – | 70 | –
Cc1ccnc2c1NC(=O)c1cccnc1N2C1CC1 [NEVIRAPINE] | 10 | > 10000 | > 10000 | – | 93 | – | –
Cc1ccc2[nH]c(C(=O)N3CCN(c4ncccc4NC(C)C)CC3)cc2c1 | 10 | > 10000 | > 10000 | 34000 | 68 | 260 | –
COc1ccc2cc(C(=O)N3CCN(c4ncccc4NC(C)C)CC3)[nH]c2c1 | 10 | > 10000 | > 10000 | 1300 | 97 | < 250 | –
CC(C)Nc1cccnc1N1CCN(C(=O)c2cc3cc(NS(=O)(=O)C(F)(F)F)ccc3[nH]2)CC1 | 100 | > 10000 | > 10000 | 8300 | 94 | 200 | –
CC(C)Nc1cccnc1N1CCN(C(=O)c2cc3cc(NC(=O)C(F)(F)F)ccc3[nH]2)CC1 | 1 | > 10000 | > 10000 | 27000 | 85 | 210 | –
CC(=O)Nc1ccc2[nH]c(C(=O)N3CCN(c4ncccc4NC(C)C)CC3)cc2c1 | 10 | > 10000 | > 10000 | 1800 | 94 | > 10000 | –
CC(C)Nc1cccnc1N1CCN(C(=O)c2cc3ccc(F)cc3[nH]2)CC1 | 1 | > 10000 | > 10000 | 4400 | 96 | 260 | –
CCNc1cccnc1N1CCN(C(=O)c2cc3cc(OC)ccc3[nH]2)CC1 [ATEVIRDINE MESYLATE] | 1 | > 10000 | > 10000 | – | 92 | < 200 | –
CC(C)Nc1cccnc1N1CCN(C(=O)c2cc3ccc(C=O)cc3[nH]2)CC1 | 0.1 | > 10000 | > 10000 | 1400 | 94 | < 260 | –
CC(C)Nc1cccnc1N1CCN(C(=O)c2cc3ccc(C#N)cc3[nH]2)CC1 | – | > 10000 | > 10000 | 3900 | 74 | – | –
CC(C)Nc1cccnc1N1CCN(C(=O)c2cc3cc(O)ccc3[nH]2)CC1 | 1 | > 10000 | > 10000 | 1300 | 98 | < 260 | –
CC(C)Nc1cccnc1N1CCN(C(=O)c2cc3ccccc3[nH]2)CC1 | 1 | > 10000 | > 10000 | 1200 | 96 | 300 | –
